# Measurements: ChEMBL document CHEMBL4028810, “Synthesis and biological evaluation of novel chalcone derivatives as a new class of microtubule destabilizing agents” (Eur J Med Chem, 2017)
# Active and inactive are the calls of the source. The rule behind the calls is not given here.
# Assays:
# NCI-H460 [1] = test: Cell cycle arrest in human NCI-H460 cells assessed as accumulation at G1-phase at 10 uM after 48 hrs by propidium iodide staining based flow cytometric method (reference value: 75.84%); assay type: functional
# NCI-H460 [2] = test: Cell cycle arrest in human NCI-H460 cells assessed as accumulation at G1-phase at 5 uM after 48 hrs by propidium iodide staining based flow cytometric method (reference value: 75.84%); assay type: functional
# NCI-H460 [3] = test: Cell cycle arrest in human NCI-H460 cells assessed as accumulation at G2-phase at 10 uM after 48 hrs by propidium iodide staining based flow cytometric method (reference value: 2.37%); assay type: functional
# NCI-H460 [4] = test: Induction of apoptosis in human NCI-H460 cells assessed as increase in cytochrome c release from mitochondria to cytosol after 48 hrs by Western blot method; assay type: functional, cell-based
# Method in brief: (§1)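 NCI-H460 cells were treated 48 h at various concentrations. Cells were washed in ice-cold PBS and lysed on ice for 20 min, and lysates were spun at 20000 g and 4 °C for 5 min. Protein was quantified by BCA, and equal amounts were run on 12% SDS-PAGE and transferred to PVDF. Membranes were blocked in 5% milk/TBST, probed overnight at 4 °C with primary antibodies (β-actin as reference), then with peroxidase secondary for 2 h. Bands were detected by chemiluminescence.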
# NCI-H460 [5] = test: Cell cycle arrest in human NCI-H460 cells assessed as increase in accumulation at G2-phase after 48 hrs by propidium iodide staining based flow cytometric method; assay type: functional
# NCI-H460 [6] = test: Disruption of mitochondrial membrane potential in human NCI-H460 cells assessed as intact mitochondrial membrane potential at 5 uM after 24 hrs by JC-1 staining based flow cytometric method (reference value: 11.9%); assay type: functional
# Method in brief: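 NCI-H460 cells were treated 24 h at 5 or 10 µM, with untreated cells as control. The medium was replaced, and the JC-1 probe was added 20 min later. Cells were then pelleted at 2000 rpm, washed twice in ice-cold PBS and analysed by flow cytometry with excitation at 488 nm and emission at 530 and 590 nm.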
# Sus scrofa = species: Sus scrofa; test: Inhibition of porcine brain tubulin polymerization at 15 uM measured at 1 min interval for 40 mins by spectrophotometric method
# Method in brief: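 Purified brain tubulin, final 3.0 mg/mL, was added to start the reaction in 80 mM PIPES pH 6.9, 2.0 mM MgCl₂, 0.5 mM EGTA, 1 mM GTP and 10.2% glycerol, with the other components prewarmed to 37 °C. Compounds were tested at 10 or 15 µM. Polymerization at 37 °C was followed as absorbance at 340 nm over 40 min.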
# NCI-H460 [7] = test: Induction of apoptosis in human NCI-H460 cells assessed as appearance of hyper-condensed nuclei after 24 hrs by Hoechst 33258 staining based fluorescence assay; assay type: functional, cell-based
# Method in brief: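 NCI-H460 cells were treated 24 h at 5 or 10 µM, with untreated cells as control. Nuclei were stained with Hoechst 33258 and inspected by fluorescence for chromatin condensation.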
# L02 = test: Cytotoxicity against human HL7702 cells after 48 hrs by MTT assay; assay type: cell-based; details: L02, 48 h
# Method in brief: (§2)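 Log-phase cells were seeded at about 1 × 10⁵ cells/mL in 96-well plates and allowed to settle 12 h at 37 °C in 5% CO₂. Compounds were added at five concentrations for 48 h. Absorbance was read at dual wavelength 570/630 nm. Survival was expressed as a percentage of control, and IC50 was calculated by the Bliss method (n = 5). Each test was run in triplicate.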
# NCI-H460 [8] = test: Cell cycle arrest in human NCI-H460 cells assessed as accumulation at G2-phase at 5 uM after 48 hrs by propidium iodide staining based flow cytometric method (reference value: 2.37%); assay type: functional
# A549 = test: Cytotoxicity against human A549 cells after 48 hrs by MTT assay; assay type: functional, cell-based; details: A549, 48 h; method in brief: as §2
# NCI-H460 [9] = test: Induction of apoptosis in human NCI-H460 cells assessed as increase in cleaved caspase-3 expression at 5 to 10 uM after 48 hrs by Western blot method; assay type: functional, cell-based; method in brief: as §1
smiles,measurement,setting,value
COc1ccc(/C=C/C(=O)c2cc(OC)c(OC)c(OC)c2)cc1OCC(=O)Nc1ccccc1Cl,Activity,NCI-H460 [1],1.95%
same,Activity,NCI-H460 [2],59.12%
same,Activity,NCI-H460 [3],72.4%
same,Activity,NCI-H460 [4],Dose-dependent effect
same,Activity,NCI-H460 [5],Dose-dependent effect
same,Activity,NCI-H460 [6],16.9%
same,inhibition,Sus scrofa,Active
same,Activity,NCI-H460 [7],Dose-dependent effect
same,IC50,L02,> 50 µM
same,Activity,NCI-H460 [8],11.88%
same,IC50,A549,5.21 µM
same,Activity,NCI-H460 [9],Active
